Active and inactive are the calls of the source. The calls are words filed in the database; no cut-off is given here.
Tests used:
[1] = Lipophilicity, log D of the compound at pH 7.4 by HPLC analysis; assay type: physicochemical; details: buffer
In short: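 At pH 7.4, log D derived from HPLC retention time relative to standard compounds.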

Rattus norvegicus [2] = experiment: Inhibition of histamine-induced acid secretion in Jcl:Sprague-Dawley rat assessed as increase in pH of gastric perfusate at 1 mg/kg, iv pretreated for 3 mins after pylorus ligation followed by histamine.2HCl treatment measured after 3 hrs by glass electrode method; assay type: functional, organism-based
[3] = Drug uptake in Sprague-Dawley rat stomach at 0.2 mg/kg, iv administered as cassette dose after 24 hrs by LC-MS/MS analysis; assay type: ADME, organism-based; details: read-out: Drug uptake
In short: (§1)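 Fasted male Sprague-Dawley rats given compounds iv by cassette dosing at 0.2 mg/kg (as free base). Plasma and stomach sampled at 10 min, 1, 4 and 24 h. Plasma and 20% stomach homogenate in saline deproteinized with acetonitrile containing internal standard, then LC/MS/MS. AUC calculated for plasma and stomach. Values are averages of three rats.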

CYP3A4 = CYP3A4 (Homo sapiens, UniProt P08684); experiment: Inhibition of CYP3A4 (unknown origin) expressed in insect cells at 10 uM using testosterone as substrate after 15 mins by HPLC analysis relative to control; assay type: ADME; details: recombinant CYP3A4 expressed in insect cells, probe testosterone
In short: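 Testosterone substrate at 100 μmol/L with 10 nmol/L insect-cell-expressed CYP3A4 and 10 μmol/L test compound, incubated 15 min at 37 °C. 6β-hydroxytestosterone quantified by HPLC with UV detection.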

[4] = Plasma concentration in Sprague-Dawley rat at 0.2 mg/kg, iv administered as cassette dose after 1 hr by LC-MS/MS analysis; assay type: ADME, organism-based; in short: as §1
[5] = Plasma concentration in Sprague-Dawley rat at 0.2 mg/kg, iv administered as cassette dose after 10 mins by LC-MS/MS analysis; assay type: ADME, organism-based; in short: as §1
[6] = Cytotoxicity against human HepG2 cells assessed as cellular ATP level at 100 uM after 1 day by ATPLite assay relative to control; assay type: cell-based; details: read-out: Activity
Rattus norvegicus [7] = experiment: Inhibition of histamine-induced acid secretion in Jcl:Sprague-Dawley rat gastric at 1 mg/kg, iv pretreated for 3 mins after pylorus ligation followed by histamine.2HCl treatment measured after 3 hrs by titration method relative to control; assay type: functional
In short: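 Anesthetized rats dosed iv at 1 mg/kg. Total acid output over 3 h after histamine injection compared with vehicle-treated rats.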

Stomach = experiment: AUC in Sprague-Dawley rat stomach at 0.2 mg/kg, iv administered as cassette dose by LC-MS/MS analysis; assay type: ADME, organism-based; details: in vivo; in short: as §1
[8] = Drug uptake in Sprague-Dawley rat stomach at 0.2 mg/kg, iv administered as cassette dose after 10 mins by LC-MS/MS analysis; assay type: ADME, organism-based; details: read-out: Drug uptake; in short: as §1
[9] = Drug uptake in Sprague-Dawley rat stomach at 0.2 mg/kg, iv administered as cassette dose after 1 hr by LC-MS/MS analysis; assay type: ADME, organism-based; details: read-out: Drug uptake; in short: as §1
[10] = Drug uptake in Sprague-Dawley rat stomach at 0.2 mg/kg, iv administered as cassette dose after 4 hrs by LC-MS/MS analysis; assay type: ADME, organism-based; details: read-out: Drug uptake; in short: as §1
hERG (KCNH2) = hERG (KCNH2) (Homo sapiens, UniProt Q12809); experiment: Inhibition of human ERG expressed in HEK cells at 10 uM at -75 mV holding potential by Whole-cell voltage clamp assay relative to control; assay type: cell-based; details: HEK cells expressing human ERG
[11] = AUC in Sprague-Dawley rat plasma at 0.2 mg/kg, iv administered as cassette dose by LC-MS/MS analysis; assay type: ADME, organism-based; in short: as §1
[12] = Inhibition of H+/K+-ATPase in porcine stomach gastric mucosal microsomes assessed as reduction in inorganic phosphate production using ATP as substrate preincubated for 30 mins followed by ATP addition in presence of KCl at pH 6.5 by malachite green reagent based colorimetric assay; design: species or system Sus scrofa
[13] = Plasma concentration in Sprague-Dawley rat at 0.2 mg/kg, iv administered as cassette dose after 4 hrs by LC-MS/MS analysis; assay type: ADME, organism-based; in short: as §1
Rattus norvegicus [14] = experiment: Inhibition of histamine-induced acid secretion in Jcl:Sprague-Dawley rat assessed as increase in pH of gastric perfusate at 1 mg/kg, iv pretreated for 3 mins after pylorus ligation followed by histamine.2HCl treatment measured after 180 to 300 mins by glass electrode method; assay type: functional, organism-based
Canis familiaris [15] = experiment: Inhibition of histamine-induced acid secretion in dog heidenhain pouch at 1 mg/kg, po treated 1 day after and 1 to 48 hrs before histamine.2HCl treatment measured 30 mins post histamine challenge by titration method; assay type: functional, organism-based; details: Canis lupus familiaris
Rattus norvegicus [16] = experiment: Inhibition of histamine-induced acid secretion in Jcl:Sprague-Dawley rat assessed as pH of gastric perfusate at 1 mg/kg, iv pretreated for 3 mins after pylorus ligation followed by histamine.2HCl treatment measured after 3 hrs by glass electrode method (reference value: 2); assay type: functional
[17] = Stability of the compound under acidic condition; assay type: physicochemical
Rattus norvegicus [18] = experiment: Inhibition of histamine-induced acid secretion in po dosed rat assessed as increase in pH of gastric perfusate pretreated for 1 hr followed by pylorus ligation and histamine.2HCl treatment measured after 3 hrs by glass electrode method; assay type: functional, organism-based
Canis familiaris [19] = experiment: Inhibition of histamine-induced acid secretion in dog heidenhain pouch at 1 mg/kg, po treated 1 day after and 1 to 48 hrs before histamine.2HCl treatment measured up to 24 hrs post dose by titration method; assay type: functional, organism-based; details: Canis lupus familiaris
In short: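 Heidenhain pouch dogs dosed orally at 1 mg/kg, with histamine-stimulated acid secretion followed over time, up to 24 h after dosing. Mean ± SE from three or four dogs.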

[20] = Dissociation constant, pKa of the compound; assay type: physicochemical
In short: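 pH-metric titration across pH 2–12 with an Ag/AgCl pH electrode.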

[21] = Inhibition of CYP450 (unknown origin); assay type: ADME; details: human

Chain of CYP3A4 (P08684 whole entry): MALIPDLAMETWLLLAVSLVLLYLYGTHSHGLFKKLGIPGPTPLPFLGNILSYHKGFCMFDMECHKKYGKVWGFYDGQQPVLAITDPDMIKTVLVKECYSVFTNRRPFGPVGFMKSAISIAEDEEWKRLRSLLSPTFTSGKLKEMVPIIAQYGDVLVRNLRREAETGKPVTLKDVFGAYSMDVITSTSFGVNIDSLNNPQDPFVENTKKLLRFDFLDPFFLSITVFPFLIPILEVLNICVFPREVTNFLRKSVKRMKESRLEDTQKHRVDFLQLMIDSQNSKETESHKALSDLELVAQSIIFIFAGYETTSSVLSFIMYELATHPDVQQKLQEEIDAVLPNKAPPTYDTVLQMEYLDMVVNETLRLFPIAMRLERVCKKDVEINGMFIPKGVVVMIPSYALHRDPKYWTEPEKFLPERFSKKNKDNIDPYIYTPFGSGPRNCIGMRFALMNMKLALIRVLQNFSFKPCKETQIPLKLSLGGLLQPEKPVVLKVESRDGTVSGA
Chain of hERG (KCNH2) (Q12809 whole entry): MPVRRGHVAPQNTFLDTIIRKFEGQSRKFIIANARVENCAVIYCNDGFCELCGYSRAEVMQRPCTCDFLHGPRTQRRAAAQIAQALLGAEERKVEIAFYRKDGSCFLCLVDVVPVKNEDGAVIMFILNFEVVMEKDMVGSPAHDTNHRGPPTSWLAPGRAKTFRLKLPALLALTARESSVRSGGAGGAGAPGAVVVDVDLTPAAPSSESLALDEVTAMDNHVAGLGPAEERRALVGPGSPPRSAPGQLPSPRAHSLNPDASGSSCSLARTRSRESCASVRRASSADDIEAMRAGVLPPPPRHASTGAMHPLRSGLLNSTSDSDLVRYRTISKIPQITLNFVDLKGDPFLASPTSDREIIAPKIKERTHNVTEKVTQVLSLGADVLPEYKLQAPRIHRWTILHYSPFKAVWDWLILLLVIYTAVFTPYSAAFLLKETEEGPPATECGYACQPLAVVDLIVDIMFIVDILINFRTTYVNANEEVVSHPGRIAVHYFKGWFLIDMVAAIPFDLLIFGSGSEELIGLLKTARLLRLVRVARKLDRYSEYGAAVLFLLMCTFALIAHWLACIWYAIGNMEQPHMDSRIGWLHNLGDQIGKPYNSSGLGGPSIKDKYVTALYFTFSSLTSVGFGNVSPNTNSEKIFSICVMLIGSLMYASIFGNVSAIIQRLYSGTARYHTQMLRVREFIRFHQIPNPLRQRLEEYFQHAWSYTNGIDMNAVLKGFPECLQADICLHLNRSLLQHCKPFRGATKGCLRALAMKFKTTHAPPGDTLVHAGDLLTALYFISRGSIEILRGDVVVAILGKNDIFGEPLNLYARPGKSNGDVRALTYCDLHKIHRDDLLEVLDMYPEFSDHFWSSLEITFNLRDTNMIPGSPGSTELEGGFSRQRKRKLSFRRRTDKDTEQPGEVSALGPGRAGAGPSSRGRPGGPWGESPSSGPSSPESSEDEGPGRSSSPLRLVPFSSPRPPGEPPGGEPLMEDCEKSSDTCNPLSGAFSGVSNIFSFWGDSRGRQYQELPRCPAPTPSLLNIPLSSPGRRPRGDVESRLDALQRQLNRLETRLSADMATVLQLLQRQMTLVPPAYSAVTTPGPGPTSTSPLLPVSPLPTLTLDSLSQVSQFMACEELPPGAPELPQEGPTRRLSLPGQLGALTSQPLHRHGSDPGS

Q: Which logD [1] does the source give for `CNCc1cn(S(=O)(=O)c2cccc(OC)n2)c(-c2cccnc2F)c1F` here?
A: 1.03

Q: What about the inhibition (Rattus norvegicus [2]) of the same molecule?
A: Active

Q: And the concentration at 24 h [3]?
A: 47.9 ng/g

Q: And the inhibition at 0.25 h, 10 µM (CYP3A4)?
A: 55.8%

Q: And the concentration at 1 h [4]?
A: 14.9 ng/mL

Q: And the concentration at 10 min [5]?
A: 43.5 ng/mL

Q: What about the viability at 24 h, 100 µM [6] of the same molecule?
A: 69.8%

Q: What about the inhibition in vivo at 1 mg/kg (Rattus norvegicus [7]) of the same molecule?
A: 98%

Q: And the AUC (Stomach)?
A: 14434 ng·h/g

Q: What about the concentration at 10 min [8] of the same molecule?
A: 773 ng/g

Q: What about the concentration at 1 h [9] of the same molecule?
A: 1260 ng/g

Q: What about the concentration at 4 h [10] of the same molecule?
A: 971 ng/g

Q: What about the inhibition at 10 µM (hERG (KCNH2)) of the same molecule?
A: 82.3%

Q: What about the AUC [11] of the same molecule?
A: 50 ng·h/mL

Q: What about the IC50 [12] of the same molecule?
A: 0.15 µM

Q: For `CNCc1cn(S(=O)(=O)c2cccnc2C)c(-c2cccnc2F)c1F`, which logD [1] is on record?
A: 0.48

Q: What about the inhibition at 0.25 h, 10 µM (CYP3A4) of the same molecule?
A: 30.1%

Q: What about the concentration at 1 h [4] of the same molecule?
A: 8 ng/mL

Q: What about the concentration at 10 min [5] of the same molecule?
A: 25.3 ng/mL

Q: What about the viability at 24 h, 100 µM [6] of the same molecule?
A: 97.4%

Q: What about the inhibition in vivo at 1 mg/kg (Rattus norvegicus [7]) of the same molecule?
A: 92%

Q: And the AUC (Stomach)?
A: 4806 ng·h/g

Q: What about the concentration at 10 min [8] of the same molecule?
A: 507 ng/g

Q: What about the concentration at 1 h [9] of the same molecule?
A: 577 ng/g

Q: What about the concentration at 4 h [10] of the same molecule?
A: 300 ng/g

Q: And the inhibition at 10 µM (hERG (KCNH2))?
A: 14.8%

Q: What about the AUC [11] of the same molecule?
A: 32 ng·h/mL

Q: And the IC50 [12]?
A: 0.21 µM

Q: What about the concentration at 4 h [13] of the same molecule?
A: 0.3 ng/mL

Q: Which logD [1] does the source give for `CNCc1cn(S(=O)(=O)c2ccc(C)nc2)c(-c2cccnc2F)c1F` here?
A: 0.62

Q: And the inhibition (Rattus norvegicus [2])?
A: Active

Q: What about the concentration at 24 h [3] of the same molecule?
A: 219 ng/g

Q: And the inhibition at 0.25 h, 10 µM (CYP3A4)?
A: -1.2%

Q: What about the concentration at 1 h [4] of the same molecule?
A: 10.8 ng/mL

Q: What about the concentration at 10 min [5] of the same molecule?
A: 40.1 ng/mL

Q: What about the viability at 24 h, 100 µM [6] of the same molecule?
A: 76.7%

Q: What about the inhibition in vivo at 1 mg/kg (Rattus norvegicus [7]) of the same molecule?
A: 97%

Q: What about the AUC (Stomach) of the same molecule?
A: 18284 ng·h/g

Q: What about the concentration at 10 min [8] of the same molecule?
A: 672 ng/g

Q: And the concentration at 1 h [9]?
A: 1120 ng/g

Q: And the concentration at 4 h [10]?
A: 1180 ng/g

Q: What about the inhibition at 10 µM (hERG (KCNH2)) of the same molecule?
A: 24.8%

Q: What about the AUC [11] of the same molecule?
A: 41 ng·h/mL

Q: And the inhibition (Rattus norvegicus [14])?
A: inactive

Q: What about the IC50 [12] of the same molecule?
A: 0.18 µM

Q: What does the source list for `CNCc1cn(S(=O)(=O)c2ccccn2)c(-c2cccnc2F)c1F`?
A: logD [1]: 0.44; inhibition (Canis familiaris [15]): Active; pH (Rattus norvegicus [16]): 5; concentration at 24 h [3]: 2.1 ng/g; inhibition at 0.25 h, 10 µM (CYP3A4): 7.7%; concentration at 1 h [4]: 7.9 ng/mL; concentration at 10 min [5]: 36 ng/mL; viability at 24 h, 100 µM [6]: 94.8%; inhibition in vivo at 1 mg/kg (Rattus norvegicus [7]): 95%; AUC (Stomach): 5757 ng·h/g; concentration at 10 min [8]: 617 ng/g; concentration at 1 h [9]: 809 ng/g; concentration at 4 h [10]: 337 ng/g; inhibition at 10 µM (hERG (KCNH2)): 9%; AUC [11]: 33 ng·h/mL; inhibition (Rattus norvegicus [14]): inactive; IC50 [12]: 0.097 µM

Q: Which results are given for `CNCc1cn(S(=O)(=O)c2cncc(F)c2)c(-c2cccnc2F)c1F`?
A: logD [1]: 0.83; pH (Rattus norvegicus [16]): >5; concentration at 24 h [3]: 38.3 ng/g; inhibition at 0.25 h, 10 µM (CYP3A4): 27%; concentration at 1 h [4]: 8.3 ng/mL; concentration at 10 min [5]: 43 ng/mL; viability at 24 h, 100 µM [6]: 88.9%; inhibition in vivo at 1 mg/kg (Rattus norvegicus [7]): 99%; AUC (Stomach): 6599 ng·h/g; concentration at 10 min [8]: 330 ng/g; concentration at 1 h [9]: 606 ng/g; concentration at 4 h [10]: 425 ng/g; inhibition at 10 µM (hERG (KCNH2)): 22.7%; AUC [11]: 38 ng·h/mL; inhibition (Rattus norvegicus [14]): inactive; IC50 [12]: 0.2 µM

Q: Which Stability [17] does the source give for `CNCc1cn(S(=O)(=O)c2cc(C)ccn2)c(-c2cccnc2F)c1F` here?
A: Stable

Q: And the logD [1]?
A: 0.48

Q: And the inhibition (Canis familiaris [15])?
A: Active

Q: And the inhibition (Rattus norvegicus [18])?
A: Dose-dependent effect

Q: What about the pH (Rattus norvegicus [16]) of the same molecule?
A: 6

Q: What about the concentration at 24 h [3] of the same molecule?
A: 28.9 ng/g

Q: And the inhibition at 0.25 h, 10 µM (CYP3A4)?
A: 4.3%

Q: And the inhibition (Canis familiaris [19])?
A: Active

Q: What about the concentration at 1 h [4] of the same molecule?
A: 8.1 ng/mL

Q: What about the concentration at 10 min [5] of the same molecule?
A: 39.4 ng/mL

Q: And the viability at 24 h, 100 µM [6]?
A: 85.5%

Q: What about the inhibition in vivo at 1 mg/kg (Rattus norvegicus [7]) of the same molecule?
A: 92%

Q: And the AUC (Stomach)?
A: 10378 ng·h/g

Q: And the concentration at 10 min [8]?
A: 947 ng/g

Q: What about the concentration at 1 h [9] of the same molecule?
A: 927 ng/g

Q: And the concentration at 4 h [10]?
A: 682 ng/g

Q: What about the inhibition at 10 µM (hERG (KCNH2)) of the same molecule?
A: 45.1%

Q: What about the AUC [11] of the same molecule?
A: 35 ng·h/mL

Q: What about the inhibition (Rattus norvegicus [14]) of the same molecule?
A: inactive

Q: What about the pKa [20] of the same molecule?
A: 8.73

Q: And the IC50 [12]?
A: 0.073 µM

Q: What about the “inhibition (INH)” value [21] of the same molecule?
A: Not Active
